Assay results reported in ChEMBL document CHEMBL1149786, “Synthesis and antihypertensive effects of new methylthiomorpholinphenol derivatives” (2008).
The source made the active and inactive calls. The calls are words filed in the database; no cut-off is given here.

Tests used:
Rattus norvegicus [1] = assay: Hypotensive effect in anesthetized Wistar rat arterial pressure model at 0.001 mg/kg administered through femoral vein; type: functional, organism-based; parameters: dose 0.001 mg/kg; details: Artery
Outline: (§1)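 Male Wistar rats (280–320 g) under sodium pentobarbital (45 mg/kg, ip), tracheotomised. Right carotid cannulated (PE50) to a pressure transducer recording systolic, diastolic and mean arterial pressure and heart rate. Cumulative iv doses via femoral vein every 5 min: test series 0.0001–10 mg/kg, reference drugs 0.0001–1.0 mg/kg, n = 5. Change measured from pre-dose basal; ED50 taken from a fitted dose–effect model.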

Rattus norvegicus [2] = assay: Antihypertensive effect in spontaneous hypertensive Wistar rat model assessed as maximum decrease in systolic arterial pressure at 1.0 mg/kg, po after 90 mins; type: functional, Artery
Outline: (§2)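 Conscious spontaneously hypertensive rats given a single oral dose of 1.0 mg/kg. Systolic and diastolic pressure and heart rate followed over 2.0 h. The largest fall from baseline and the time at which it occurred were recorded for each variable.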

Rattus norvegicus [3] = assay: Hypotensive effect in anesthetized Wistar rat arterial pressure model at 10.0 mg/kg administered through femoral vein; type: functional, organism-based; parameters: dose 10 mg/kg; details: Artery; outline: as §1
Rattus norvegicus [4] = assay: Antihypertensive effect in anesthetized Wistar rat; type: functional; outline: as §1
Rattus norvegicus [5] = assay: Hypotensive effect in anesthetized Wistar rat arterial pressure model at 0.1 mg/kg administered through femoral vein; type: functional, organism-based; parameters: dose 0.1 mg/kg; details: Artery; outline: as §1
Rattus norvegicus [6] = assay: Antihypertensive effect in anesthetized Wistar rat assessed as reduction of mean arterial pressure at 1 mg/kg administered through femoral vein; type: functional, organism-based; parameters: dose 1 mg/kg; details: Artery
Outline: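 Male Wistar rats (280–320 g) anesthetized with sodium pentobarbital (45 mg/kg ip), tracheotomized; right carotid artery cannulated to a pressure transducer recording systolic, diastolic and mean arterial pressure and heart rate. Compounds given IV via femoral vein as cumulative dose–effect curve (0.0001–10 mg/kg), doses every five minutes; n = 5.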

Rattus norvegicus [7] = assay: Hypotensive effect in anesthetized Wistar rat arterial pressure model at 0.0001 mg/kg administered through femoral vein; type: functional, organism-based; parameters: dose 0.0001 mg/kg; details: Artery; outline: as §1
Rattus norvegicus [8] = assay: Hypotensive effect in anesthetized Wistar rat arterial pressure model at 3.1 mg/kg administered through femoral vein; type: functional, organism-based; parameters: dose 3.1 mg/kg; details: Artery; outline: as §1
Rattus norvegicus [9] = assay: Hypotensive effect in anesthetized Wistar rat arterial pressure model at 1.0 mg/kg administered through femoral vein; type: functional, organism-based; parameters: dose 1 mg/kg; details: Artery; outline: as §1
Rattus norvegicus [10] = assay: Hypotensive effect in anesthetized Wistar rat arterial pressure model assessed as decrease in heart rate at 3.1 mg/kg administered through femoral vein; type: functional, organism-based; parameters: dose 3.1 mg/kg; outline: as §1
Rattus norvegicus [11] = assay: Hypotensive effect in anesthetized Wistar rat arterial pressure model at 0.01 mg/kg administered through femoral vein; type: functional, organism-based; parameters: dose 0.01 mg/kg; details: Artery; outline: as §1
Rattus norvegicus [12] = assay: Hypotensive effect in anesthetized Wistar rat arterial pressure model assessed as decrease in heart rate at 10.0 mg/kg administered through femoral vein; type: functional, organism-based; parameters: dose 10 mg/kg; outline: as §1
Rattus norvegicus [13] = assay: Hypotensive effect in anesthetized Wistar rat arterial pressure model assessed as decrease in heart rate at 1.0 mg/kg administered through femoral vein; type: functional, organism-based; parameters: dose 1 mg/kg; outline: as §1
Rattus norvegicus [14] = assay: Antihypertensive effect in spontaneous hypertensive Wistar rat model assessed as maximum decrease in heart rate per min at 1.0 mg/kg, po after 100 mins; type: functional; outline: as §2
Rattus norvegicus [15] = assay: Antihypertensive effect in spontaneous hypertensive Wistar rat model assessed as maximum decrease in diastolic arterial pressure at 1.0 mg/kg, po after 90 mins; type: functional, Artery; outline: as §2
Rattus norvegicus [16] = assay: Antihypertensive effect in spontaneous hypertensive Wistar rat model assessed as maximum decrease in diastolic arterial pressure at 1.0 mg/kg, po after 60 mins; type: functional, Artery; outline: as §2
Rattus norvegicus [17] = assay: Hypotensive effect in anesthetized Wistar rat arterial pressure model assessed as decrease in heart rate at 0.01 mg/kg administered through femoral vein; type: functional, organism-based; parameters: dose 0.01 mg/kg; outline: as §1
Rattus norvegicus [18] = assay: Antihypertensive effect in spontaneous hypertensive Wistar rat model assessed as maximum decrease in systolic arterial pressure at 1.0 mg/kg, po after 100 mins; type: functional, Artery; outline: as §2
Rattus norvegicus [19] = assay: Hypotensive effect in anesthetized Wistar rat arterial pressure model assessed as decrease in heart rate at 0.1 mg/kg administered through femoral vein; type: functional, organism-based; parameters: dose 0.1 mg/kg; outline: as §1
Rattus norvegicus [20] = assay: Antihypertensive effect in spontaneous hypertensive Wistar rat model assessed as maximum decrease in systolic arterial pressure at 1.0 mg/kg, po after 60 mins; type: functional, Artery; outline: as §2
Rattus norvegicus [21] = assay: Antihypertensive effect in spontaneous hypertensive Wistar rat model assessed as maximum decrease in heart rate per min at 1.0 mg/kg, po after 120 mins; type: functional; outline: as §2
Rattus norvegicus [22] = assay: Antihypertensive effect in anesthetized Wistar rat assessed as reduction of systolic arterial pressure at 1 mg/kg administered through femoral vein; type: functional, organism-based; parameters: dose 1 mg/kg; details: Artery; outline: as §1
Rattus norvegicus [23] = assay: Antihypertensive effect in spontaneous hypertensive Wistar rat model assessed as maximum decrease in systolic arterial pressure at 1.0 mg/kg, po after 50 mins; type: functional, Artery; outline: as §2
Rattus norvegicus [24] = assay: Antihypertensive effect in spontaneous hypertensive Wistar rat model assessed as maximum decrease in diastolic arterial pressure at 1.0 mg/kg, po after 100 mins; type: functional, Artery; outline: as §2
Rattus norvegicus [25] = assay: Antihypertensive effect in anesthetized Wistar rat assessed as reduction of diastolic arterial pressure at 1 mg/kg administered through femoral vein; type: functional, organism-based; parameters: dose 1 mg/kg; details: Artery; outline: as §1
Rattus norvegicus [26] = assay: Antihypertensive effect in spontaneous hypertensive Wistar rat model assessed as maximum decrease in heart rate per min at 1.0 mg/kg, po after 70 mins; type: functional; outline: as §2
Rattus norvegicus [27] = assay: Antihypertensive effect in anesthetized Wistar rat assessed as change systolic arterial pressure at 10.0 mg/kg administered through femoral vein; type: functional, Artery; outline: as §1
Rattus norvegicus [28] = assay: Antihypertensive effect in spontaneous hypertensive Wistar rat model assessed as maximum decrease in diastolic arterial pressure at 1.0 mg/kg, po after 80 mins; type: functional, Artery; outline: as §2
Rattus norvegicus [29] = assay: Antihypertensive effect in spontaneous hypertensive Wistar rat model assessed as maximum decrease in systolic arterial pressure at 1.0 mg/kg, po after 80 mins; type: functional, Artery; outline: as §2
Rattus norvegicus [30] = assay: Antihypertensive effect in spontaneous hypertensive Wistar rat model assessed as maximum decrease in heart rate per min at 1.0 mg/kg, po after 80 mins; type: functional; outline: as §2
Rattus norvegicus [31] = assay: Antihypertensive effect in anesthetized Wistar rat assessed as change mean arterial pressure at 10.0 mg/kg administered through femoral vein; type: functional, Artery; outline: as §1
Rattus norvegicus [32] = assay: Antihypertensive effect in anesthetized Wistar rat assessed as change diastolic arterial pressure at 10.0 mg/kg administered through femoral vein; type: functional, Artery; outline: as §1
Rattus norvegicus [33] = assay: Hypotensive effect in anesthetized Wistar rat arterial pressure model assessed as decrease in heart rate at 0.001 mg/kg administered through femoral vein; type: functional, organism-based; parameters: dose 0.001 mg/kg; outline: as §1
Rattus norvegicus [34] = assay: Hypotensive effect in anesthetized Wistar rat arterial pressure model assessed as decrease in heart rate at 0.0001 mg/kg administered through femoral vein; type: functional, organism-based; parameters: dose 0.0001 mg/kg; outline: as §1
Rattus norvegicus [35] = assay: Antihypertensive effect in spontaneous hypertensive Wistar rat model assessed as maximum decrease in heart rate per min at 1.0 mg/kg, po after 110 mins; type: functional; outline: as §2

CC(C)(C)c1cc(CN2CCSCC2)c(O)c(CN2CCSCC2)c1
Activity (Rattus norvegicus [1]): Active
Activity (Rattus norvegicus [2]): 95.8 mmHg
Activity (Rattus norvegicus [3]): Active
ED50 (Rattus norvegicus [4]): 0.411 mg/kg
Activity (Rattus norvegicus [5]): Active
Activity (Rattus norvegicus [6]): Active
Activity (Rattus norvegicus [7]): Active
Activity (Rattus norvegicus [8]): Active
Activity (Rattus norvegicus [9]): Active
Activity (Rattus norvegicus [10]): Active
Activity (Rattus norvegicus [11]): Active
Activity (Rattus norvegicus [12]): Active
Activity (Rattus norvegicus [13]): Active
Activity (Rattus norvegicus [14]): 160 beats/min
Activity (Rattus norvegicus [15]): 48.2 mmHg

CC(C)(C)c1ccc(O)c(CN2CCSCC2)c1
Activity (Rattus norvegicus [1]): Active
Activity (Rattus norvegicus [3]): Active
ED50 (Rattus norvegicus [4]): 1.04 mg/kg
Activity (Rattus norvegicus [5]): Active
Activity (Rattus norvegicus [8]): Active
Activity (Rattus norvegicus [16]): 31.8 mmHg
Activity (Rattus norvegicus [9]): Active
Activity (Rattus norvegicus [12]): Active
Activity (Rattus norvegicus [13]): Active
Activity (Rattus norvegicus [17]): Active
Activity (Rattus norvegicus [14]): 148 beats/min
Activity (Rattus norvegicus [18]): 71.5 mmHg
Activity (Rattus norvegicus [19]): Active

CC(C)(c1ccc(O)c(CN2CCSCC2)c1)c1ccc(O)c(CN2CCSCC2)c1
Activity (Rattus norvegicus [20]): 28.1 mmHg
Activity (Rattus norvegicus [3]): Active
ED50 (Rattus norvegicus [4]): 1.41 mg/kg
Activity (Rattus norvegicus [7]): Active
Activity (Rattus norvegicus [8]): Active
Activity (Rattus norvegicus [16]): 12.6 mmHg
Activity (Rattus norvegicus [9]): Active
Activity (Rattus norvegicus [10]): Active
Activity (Rattus norvegicus [12]): Active
Activity (Rattus norvegicus [13]): Active
Activity (Rattus norvegicus [17]): Active
Activity (Rattus norvegicus [19]): Active
Activity (Rattus norvegicus [21]): 106.566

Oc1cc(O)c(CN2CCSCC2)cc1CN1CCSCC1
Activity (Rattus norvegicus [20]): 45.6 mmHg
ED50 (Rattus norvegicus [4]): 0.363 mg/kg
Activity (Rattus norvegicus [16]): 29.2 mmHg
Activity (Rattus norvegicus [10]): Active
Activity (Rattus norvegicus [12]): Active
Activity (Rattus norvegicus [13]): Active
Activity (Rattus norvegicus [17]): Active
Activity (Rattus norvegicus [19]): Active
Activity (Rattus norvegicus [21]): 92.5

O=C(N[C@H]1CCS[C@H]2CCC[C@@H](C(=O)O)N2C1=O)[C@@H](S)Cc1ccccc1 [OMAPATRILAT]
ED50 (Rattus norvegicus [4]): 0.0058 mg/kg

C[C@H](CS)C(=O)N1CCC[C@H]1C(=O)O [CAPTOPRIL]
ED50 (Rattus norvegicus [4]): 0.00062 mg/kg
Activity (Rattus norvegicus [22]): Active
Activity (Rattus norvegicus [23]): 42 mmHg
Activity (Rattus norvegicus [24]): 36.5 mmHg
Activity (Rattus norvegicus [25]): Active
Activity (Rattus norvegicus [26]): 52.04

CCCCc1nc(Cl)c(CO)n1Cc1ccc(-c2ccccc2-c2nnn[nH]2)cc1 [LOSARTAN]
Activity (Rattus norvegicus [27]): 43.62 mmHg
Activity (Rattus norvegicus [28]): 66.3 mmHg
ED50 (Rattus norvegicus [4]): 0.0282 mg/kg
Activity (Rattus norvegicus [29]): 82.3 mmHg
Activity (Rattus norvegicus [30]): 38.37
Activity (Rattus norvegicus [31]): 41.31 mmHg
Activity (Rattus norvegicus [32]): 45.64 mmHg

Oc1ccc(Cl)cc1CN1CCSCC1
Activity (Rattus norvegicus [3]): Active
ED50 (Rattus norvegicus [4]): 2.21 mg/kg
Activity (Rattus norvegicus [24]): 46.7 mmHg
Activity (Rattus norvegicus [8]): Active
Activity (Rattus norvegicus [33]): Active
Activity (Rattus norvegicus [9]): Active
Activity (Rattus norvegicus [34]): Active
Activity (Rattus norvegicus [35]): 72.2
Activity (Rattus norvegicus [17]): Active
Activity (Rattus norvegicus [18]): 73.9 mmHg
